Bioassay records deposited in PubChem BioAssay by The Scripps Research Institute Molecular Screening Center.
TAAR1 agonist – human TAAR1 agonists, primary screen, Fluo-8 calcium fluorescence, CHO RD-HGA16 cells; Trace amine-associated receptor 1 (Homo sapiens), Q96RJ0; vehicle wells 0%, saturating PEA agonist 100%; activation, % at 3 µM; hit rate 0.99% among 360,000;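 active = activation above the mean activation of all test compounds in the run plus 3 SD, cut at about 38% in these data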
Target sequence (Q96RJ0 whole entry, looked up): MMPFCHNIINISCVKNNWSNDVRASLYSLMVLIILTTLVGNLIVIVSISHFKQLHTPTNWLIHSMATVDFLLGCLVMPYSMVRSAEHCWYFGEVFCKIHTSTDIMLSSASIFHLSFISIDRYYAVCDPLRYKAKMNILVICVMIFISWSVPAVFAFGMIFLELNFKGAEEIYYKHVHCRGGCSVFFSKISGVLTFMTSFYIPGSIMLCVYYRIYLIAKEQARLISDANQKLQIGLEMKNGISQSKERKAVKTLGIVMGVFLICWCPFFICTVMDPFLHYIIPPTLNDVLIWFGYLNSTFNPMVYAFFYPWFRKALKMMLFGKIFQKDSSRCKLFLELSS
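System: CHO-derived RD-HGA16 cells with stable Gα16 and human TAAR1. Times: 17-24 h plating, Fluo-8 75 min 37 °C, 30 min RT. Measured by: calcium-sensitive Fluo-8 signal, excitation 470-495, emission 515-575 nm. Read-out basis: % activation relative to PEA EC100 response. Control set: DMSO and PEA EC100. Repeats: no replicates (n 1).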
OX1R antag-1 – antagonists of human orexin 1 receptor (OX1R); hit rate 1.8% among 330,000; OX1R-expressing cells, FRET antagonist read-out; inhibition, % at 6.6 µM; in the data active = inhibition mostly above about 38%, no sharp cut-off; inactive = mostly below about 40%;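 also: 0% = agonist challenge alone and 100% = reference antagonist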
OX1R antag-2 – OX1R (HCRTR1) antagonists, primary screen, fluorescence, CHO/OX1R cells, Fluo-8 calcium, orexin A | inhibition, % at 5 µM | hit rate 0.43% among 330,000 | Fluo-8 calcium fluorescence;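 active = inhibition above its plate's threshold, mean inhibition of all tested compounds on the plate plus 3 SD, cut at about 37% in these data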;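 also: 0% = orexin A challenge wells and 100% = SB-334867-A antagonist wells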
TAAR1 antagonist – human TAAR1 antagonists, primary screen, Fluo-8 calcium fluorescence, CHO RD-HGA16 cells. antagonist. hit rate 1.5% among 360,000. inhibition, % at 3 µM. Trace amine-associated receptor 1 (Homo sapiens), Q96RJ0;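 active = inhibition above a per-plate cutoff, the mean inhibition of test compounds on that plate plus 3 SD, cut at about 49% in these data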;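 also: 0% = DMSO plus EC80 beta-PEA response and 100% = DMSO alone without agonist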
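Test system: RD-HGA16 CHO cells with stable hTAAR1 and Gα16 / Probe or stimulus: EC80 β-phenethylamine stimulus / Times: seeding 17-24 h prior, 75-min 37 °C, 30-min RT dye loading / Detection: Fluo-8 calcium-sensitive fluorescence / Read-out basis: % inhibition scaled between DMSO and EC80 PEA controls / Repeats: singlicate, one well per test compound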
GPR7 antagonist – GPR7 receptor antagonists, primary screen, cell-based, fluorescence, single concentration. inhibition, % at 4.4 µM. hit rate 1.1% among 290,000. GPR7-expressing cells, fluorescence antagonist assay; in the data active = inhibition above about 16%, passing the limit was not always enough;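 also: cells stimulated with the agonist NPW; 0% = agonist with vehicle and 100% = vehicle without agonist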
Target sequence (P48145 whole entry, looked up): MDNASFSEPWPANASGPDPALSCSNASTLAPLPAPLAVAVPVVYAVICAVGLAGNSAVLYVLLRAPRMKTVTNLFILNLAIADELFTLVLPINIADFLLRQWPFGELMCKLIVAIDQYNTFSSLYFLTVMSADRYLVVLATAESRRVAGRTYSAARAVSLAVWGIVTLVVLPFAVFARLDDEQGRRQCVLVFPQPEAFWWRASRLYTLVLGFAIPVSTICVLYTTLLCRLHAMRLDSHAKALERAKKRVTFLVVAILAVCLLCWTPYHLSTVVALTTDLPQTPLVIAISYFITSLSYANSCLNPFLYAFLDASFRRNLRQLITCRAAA
CHO parental Ca – ATP-evoked calcium signal inhibitors, parental CHO, primary screen, counter-screen for OX1R antagonist project, cell-based, fluorescence, Fluo-8 calcium dye | parental CHO-K1, ATP-induced calcium, Fluo-8 fluorescence | inhibition, % at 5.6 µM | hit rate 0.63% among 330,000 | AID 463079, 2010;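 active = inhibition above that plate's mean sample inhibition plus 3 SD, cut at about 26% in these data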;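 also: 0% = ATP-challenged DMSO wells and 100% = DMSO wells without ATP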
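Test system: untransfected parental CHO cell line; also added: ATP stimulus; dosing: 5.6 µM, single dose; signal: calcium-sensitive Fluo-8 fluorescence; measure: percent inhibition of ATP-evoked calcium rise, normalized to controls; benchmarks: low control ATP plus DMSO, high control DMSO only; replication: one well per compound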
GPR7 antag conf – GPR7 receptor antagonists, confirmation, cell-based, fluorescence, single concentration; shares compounds with GPR7 antagonist; GPR7-expressing cells, calcium fluorescence antagonist mode; inhibition, % at 4.4 µM; hit rate 52% among 2,400; in the data active = inhibition above about 24%;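 also: stimulated with the GPR7 agonist NPW; 0% = agonist plus vehicle and 100% = vehicle alone without agonist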
MCHR1 antag – MCHR1 antagonists in cells, counter-screen for GPR7 antagonist project, cell-based, fluorescence, human | inhibition, % at 4.4 µM | shares compounds with GPR7 antagonist | AID 2148, 2009 | MCHR1-expressing cells, fluorescence antagonist assay | hit rate 62% among 2,400; in the data active = inhibition above about 22%;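 also: 0% = vehicle with agonist and 100% = vehicle without agonist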
* hit, by the source's call; x = no result shown. An excerpt weighted towards active compounds, which were near 4.6% of everything screened.

SMILES | TAAR1 agonist | OX1R antag-1 | OX1R antag-2 | TAAR1 antagonist | GPR7 antagonist | CHO parental Ca | GPR7 antag conf | MCHR1 antag
COc1ccc(OC)c(S(=O)(=O)N2CCC(C(=O)NC3CCCCCC3)CC2)c1 | 0 | 6 | -32 | -18 | 26* | -13 | -3 | 12
Nc1ccn(C2CSC(CO)O2)c(=O)n1 (centres undefined) | 3 | x | x | -9 | x | x | x | x
CCN(CC)c1ccc(S(=O)(=O)N2CCOCC2)cc1NC(=O)CSC(=S)N1CCCC1 | -2 | -9 | -37 | -36 | 44* | -4 | 24* | 48*
COc1ccc(NC(=O)CSc2nc3c(c(-c4cccs4)c2C#N)CN(C)CC3)cc1OC | 1 | 7 | -12 | -3 | -14 | -8 | x | x
O=C(NC1CCCC1)C(c1ccccc1)N(Cc1ccco1)C(=O)Cc1cccs1 (centres undefined) | 2 | 33 | -14 | 25 | 42* | -23 | 35* | 21
C[C@H](CO)N1C[C@H](C)[C@@H](CN(C)C(=O)Nc2ccc(C(C)(C)C)cc2)OCc2cn(nn2)CCCC1=O | 1 | x | x | -11 | x | x | x | x
O=C(NC(CC1=CCCCC1)c1ccccc1)C(F)(F)F (centres undefined) | -2 | x | x | 3 | x | x | x | x
CCc1ccc2nc(N(CCCN(C)C)C(=O)c3ccc(S(=O)(=O)N(C)C4CCCCC4)cc3)sc2c1 | 39* | 20 | 8 | 51* | 36* | 14 | 56* | 54*
COC(=O)[C@]12C[C@H](CC(=O)NCc3cccc(C(F)(F)F)c3)C(=O)N(Cc3ccccc3)C1=C[C@H](C(C)(C)C)O[C@@H]2C | -2 | x | x | -15 | x | x | x | x
Cc1ccc(S(=O)(=O)NCc2ccc(C(=O)NCc3cccnc3)cc2)cc1 | x | 15 | -18 | x | 23* | -14 | -4 | 0
CCCN(CCC)Cc1c(C(=O)N/N=C/c2cccs2)nnn1-c1nonc1N | -4 | 6 | -33 | -6 | -4 | -15 | x | x
C[C@@H]1NS(=O)(=O)c2cccc(Cl)c2O[C@@H]1c1ccccc1 | 0 | x | x | -30 | x | x | x | x
CCCC(CCC)C(=O)Nc1ccc2c(c1)N(C(=O)CN1CCN(C)CC1)c1ccccc1CC2 | 3 | 31 | -15 | 8 | 58* | -16 | 39* | 22*
Cc1cc(C)nc(SCC(=O)N/N=C/c2cccs2)n1 | 1 | 4 | -5 | 5 | 1 | -3 | x | x
O=C(COC(=O)c1cc(S(=O)(=O)N2CCOCC2)cs1)c1ccccc1 | 6 | 7 | -16 | 7 | 25* | -11 | 9 | 11
COc1ccc(NC(=O)CCSc2cc(C)c3ccccc3n2)cc1 | -5 | 21 | -14 | -15 | 9 | -27 | x | x
CCSc1nccc(-c2nn(-c3ccc(C)cc3)ccc2=O)n1 | 1 | 15 | -30 | -18 | 23* | -16 | 10 | 25*
COc1ccccc1N1CCN(S(=O)(=O)c2ccc3c(c2)oc(=O)n3C)CC1 | 2 | 12 | -9 | -1 | 30* | -1 | 4 | -2
Cc1ccccc1OCC(O)CNC1CCC(NCC(O)COc2ccccc2C)CC1 (centres undefined) | 4 | -16 | -18 | 12 | 77* | 16 | 83* | 80*
COCCn1nnnc1C(c1cc2cc(OC)ccc2[nH]c1=O)N1CCC(Cc2ccccc2)CC1 (centres undefined) | 7 | 6 | -11 | 8 | -11 | -7 | x | x
COCCNC(=O)C(=O)NNS(=O)(=O)c1ccc2ccccc2c1 | 8 | 12 | -18 | 5 | 3 | -11 | x | x
O=C(O)COn1c(-c2ccccc2)nc2ccc([N+](=O)[O-])cc21 | 3 | 44 | -20 | -12 | 31* | -13 | 2 | 16
O=C(/C=C/c1ccc(Cl)cc1)c1cccnc1 | 5 | 38 | -32 | 2 | 29* | -27 | 51* | 78*
COc1ccc(N2C(=O)c3[nH]nc(-c4ccccc4)c3C2c2ccc(Br)cc2)cc1 (centres undefined) | 14 | x | x | -7 | x | x | x | x
OC(c1cc(-c2cccc(Cl)c2)nc2ccccc12)C1CCCCN1 (centres undefined) | 29 | x | x | 44 | x | x | x | x
SMILES | TAAR1 agonist | OX1R antag-1 | OX1R antag-2 | TAAR1 antagonist | GPR7 antagonist | CHO parental Ca | GPR7 antag conf | MCHR1 antag
O=C(Nc1cccc(S(=O)(=O)Nc2ccc(Cl)cc2)c1)c1ccc(Cl)nc1 | 24 | 44 | -3 | 42 | 24* | 11 | 66* | 70*
Oc1cc(O)cc(C=Cc2ccc(O)c(O)c2)c1 | 3 | x | x | -27 | x | x | x | x
CS(=O)(=O)N(CC(=O)Nc1ccc(F)c(F)c1)c1cccc([N+](=O)[O-])c1 | 4 | 14 | -17 | 7 | 32* | -8 | 22 | 17
Cc1cccc(C)c1NC(=O)C(c1cccc2ccccc12)n1c(=O)c(-c2cc3ccccc3[nH]2)nc2ccccc21 (centres undefined) | -1 | x | x | 0 | x | x | x | x
O=C(Nc1ccccc1-c1nc2ccccc2o1)c1ccc2c(c1)OCCO2 | x | x | x | x | -2 | x | x | x
CCCCCC(=O)N1C[C@H](O)[C@@H](n2cc(-c3ccc(F)cc3)nn2)C[C@@H]1c1ccc(OC)cc1 | 2 | x | x | 20 | x | x | x | x
CCC(=O)c1ccc(OCC(=O)NCCC2=CCCCC2)c(OC)c1 | 0 | 8 | -29 | 2 | 24* | -27 | 4 | 4
COC(=O)N(C)C[C@H]1OCc2cn(nn2)CCCC(=O)N([C@H](C)CO)C[C@@H]1C | 0 | x | x | -14 | x | x | x | x
Cn1nc(C(=O)Nc2ccc(-n3cnnn3)cc2)c2ccccc2c1=O | 6 | 3 | -27 | 18 | x | -18 | x | x
CCCCCCCCN1C(=O)[C@H](CC(=O)NCc2cccc3ccccc23)C[C@@]2(C(=O)OCC)CCCC=C12 | 1 | x | x | -9 | x | x | x | x
CCOC(=O)CCn1cnc2ccc([N+](=O)[O-])cc2c1=O | 5 | 36 | -12 | -21 | -8 | -5 | x | x
O=C1c2cccc3c([N+](=O)[O-])ccc(c23)C(=O)N1O | -2 | 21 | -14 | -40 | 17 | -2 | x | x
NS(=O)(=O)c1ccc(NC(=O)c2cccc(Cl)c2)cc1 | 4 | 4 | 8 | 8 | 1 | 0 | x | x
